Experimental data from paper PMC10651396 (The Journal of Cell Biology, 2023).
Changes are numbered by the printed parent chain. Each block holds one molecule with its values, some of them ahead of it. Where no end group is shown, it is not given here.

Legend:
[1] = tested on: His-Cap1/2; test: GST pulldown of capping protein by GST-CPI motif fusions; type: binding, Saccharomyces cerevisiae; details: in words; SDS-PAGE and Coomassie staining; His-Tda2 added with Aim21 fusions
Method in brief: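 Recombinant GST-CPI fusions and His-Cap1/2 were expressed in BL21 codon plus E. coli, affinity-purified, and dialyzed into PBS. GST protein (10 μg) was bound to glutathione Sepharose for 30 min at 4°C. Equimolar His-protein (His-Tda2 also for Aim21) was added for another 30 min. Resin was washed three times in PBS with 0.1–0.5% Triton X-100. Each pulldown was repeated independently.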

[2] = target: T1, His-Cap1/2 (CP) (Saccharomyces cerevisiae, UniProt P13517+P28495); type: biochemical; details: in words; yeast actin, CP 100 nM, 500 nM peptide
T1 sequence (P28495 1-268): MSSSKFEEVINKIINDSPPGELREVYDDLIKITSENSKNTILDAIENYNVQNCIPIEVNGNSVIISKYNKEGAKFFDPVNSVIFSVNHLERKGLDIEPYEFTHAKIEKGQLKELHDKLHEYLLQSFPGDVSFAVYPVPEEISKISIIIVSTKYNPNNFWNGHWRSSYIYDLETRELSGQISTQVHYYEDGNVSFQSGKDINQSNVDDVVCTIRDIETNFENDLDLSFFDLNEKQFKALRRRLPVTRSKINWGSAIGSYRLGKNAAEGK
T1 sequence (P13517 1-287): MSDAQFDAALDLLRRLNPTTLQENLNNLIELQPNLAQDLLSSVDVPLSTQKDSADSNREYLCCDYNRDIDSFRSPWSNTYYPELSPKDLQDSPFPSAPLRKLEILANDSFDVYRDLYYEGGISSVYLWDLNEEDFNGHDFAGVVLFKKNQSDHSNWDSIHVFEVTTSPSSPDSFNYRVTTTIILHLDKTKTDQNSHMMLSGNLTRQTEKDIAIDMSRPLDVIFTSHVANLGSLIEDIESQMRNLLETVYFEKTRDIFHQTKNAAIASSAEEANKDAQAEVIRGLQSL

[3] = target: T2, His-Cap1/2^D44A (S. cerevisiae, UniProt P28495 1-268; P13517 1-287, D44A); test: pull-down
T2 sequence (looked up) 1: T1 sequence (P28495 1-268)
T2 sequence (looked up) 2: T1 sequence (P13517 1-287) with D44A

[4] = target: T3, His-Cap1/2^D88A (S. cerevisiae, UniProt P28495 1-268; P13517 1-287, D88A); test: pull-down
T3 sequence (looked up) 1: T1 sequence (P28495 1-268)
T3 sequence (looked up) 2: T1 sequence (P13517 1-287) with D88A

[5] = target: T4, 6-histidine-tagged actin capping protein (His-Cap1/2) (S. cerevisiae, UniProt P28495 1-268; P13517 1-287); test: pull-down
T4 sequence (looked up) 1: T1 sequence (P28495 1-268)
T4 sequence (looked up) 2: T1 sequence (P13517 1-287)

[6] = target: T5, His-Cap1/2^D64A (S. cerevisiae, UniProt P28495 1-268; P13517 1-287, D64A); test: pull-down
T5 sequence (looked up) 1: T1 sequence (P28495 1-268)
T5 sequence (looked up) 2: T1 sequence (P13517 1-287) with D64A

[7] = tested on: rabbit skeletal muscle actin; test: Pyrene actin polymerization assay, substance alone; type: biochemical; details: in words, capping protein 100 nM, 1 µM actin, 20% pyrene-labeled
Method in brief: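 Rabbit skeletal muscle G-actin in G-buffer (pH 8, 0.2 mM ATP) was spun at 100,000 × g for 30 min at 4°C. It was Mg-exchanged (10 mM EGTA, 1 mM MgCl2) for 10 min at room temperature. Polymerization was started with 50 mM KCl, 2 mM MgCl2, 1 mM ATP and 1 mM EGTA (final). Pyrene fluorescence was read over time at ex 365/em 406 nm. Relative rate came from three independent assays, mean ± SEM.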

effect on the capping function of CP [2]: had no effect
Molecule: SNPDLPNKSNLKFNKPKGPLRKRRT [Twf1^CPI]

binding result [3]: binds
binding result [4]: binds
binding result [5]: binds
binding result [6]: binds
B1: GST-Aim21^CPI (Aim21 491-545) with His-Tda2 (Tda2/Aim21 complex) (complex, S. cerevisiae)
chain 1: QAKTGPLGGTRRGRGPRGRKLPSKVASVEKIEEDDNTNKIEIFNNWNVSSSFSKE
chain 2: MSMQIEIKDGRSDNSPLPERKLVTLIQESYDSLKDDNEINLSTESTSNLLIKLVLEKLEKHSSLYKYIASVTTLNIEGLNEENANFSLKNDIGASWESKKDGIFNYKLEDKNNNECYLITILWLHK

binding result [3]: binds
binding result [4]: binds
binding result [5]: binds
binding result [6]: binds
Molecule: SNPDLPNKSNLKFNKPKGPLRKRRT (domain or fragment, S. cerevisiae) [GST-Twf1^CPI (Twf1 308-332)]

binding result [3]: binds
binding result [4]: binds
binding result [5]: binds
binding result [6]: binds
Molecule: KETKPLVHPNKNRTRGPRRKLPTRV (domain or fragment, S. cerevisiae) [GST-Bsp1^CPI (Bsp1 552-576)]

Continued, molecule first:

Molecule: GST-Inp51: GST fused to Inp51 fragment (874–900) (SIAGPTHSPTPIPEPKRGRKLPPPSSD; also: GST fusion, end not given here)
interaction with His-Cap1/2 in GST pulldown [1]: failed to pull down

Molecule: KETKPLVHPNKNRTRGPRRKLPTRV [Bsp1^CPI]
effect on the capping function of CP [2]: partially inhibited the capping function of CP

Molecule: KTGPLGGTRRGRGPRGRKLPSKVASVEKIEEDDNTNKIEIFNNWNVSS [Aim21^CPI]
effect on the capping function of CP [2]: partially inhibited the capping function of CP

B2: CP: 6-histidine–tagged yeast actin capping protein, Cap1/Cap2 heterodimer (protein, UniProt P28495 2-268; P13517 2-287, looked up)
F-actin-capping protein … 1: SSSKFEEVINKIINDSPPGELREVYDDLIKITSENSKNTILDAIENYNVQNCIPIEVNGNSVIISKYNKEGAKFFDPVNSVIFSVNHLERKGLDIEPYEFTHAKIEKGQLKELHDKLHEYLLQSFPGDVSFAVYPVPEEISKISIIIVSTKYNPNNFWNGHWRSSYIYDLETRELSGQISTQVHYYEDGNVSFQSGKDINQSNVDDVVCTIRDIETNFENDLDLSFFDLNEKQFKALRRRLPVTRSKINWGSAIGSYRLGKNAAEGK
F-actin-capping protein … 2: SDAQFDAALDLLRRLNPTTLQENLNNLIELQPNLAQDLLSSVDVPLSTQKDSADSNREYLCCDYNRDIDSFRSPWSNTYYPELSPKDLQDSPFPSAPLRKLEILANDSFDVYRDLYYEGGISSVYLWDLNEEDFNGHDFAGVVLFKKNQSDHSNWDSIHVFEVTTSPSSPDSFNYRVTTTIILHLDKTKTDQNSHMMLSGNLTRQTEKDIAIDMSRPLDVIFTSHVANLGSLIEDIESQMRNLLETVYFEKTRDIFHQTKNAAIASSAEEANKDAQAEVIRGLQSL
modifications: His6 tag
ability to cap actin filaments ([7]; listed as CP^1*): no ability to cap actin filaments
ability to cap actin filaments ([7]; listed as CP^2*): equivalent capping ability to CP
